How the values were obtained:
[1] = biological target: T1, Adenosine receptor A3 (Homo sapiens) (UniProt P0DMS8); assay: Displacement of [125I]AB-MECA from human cloned adenosine A3 receptor expressed in CHO cells at 1 uM; format: cell-based
T1 sequence (whole entry): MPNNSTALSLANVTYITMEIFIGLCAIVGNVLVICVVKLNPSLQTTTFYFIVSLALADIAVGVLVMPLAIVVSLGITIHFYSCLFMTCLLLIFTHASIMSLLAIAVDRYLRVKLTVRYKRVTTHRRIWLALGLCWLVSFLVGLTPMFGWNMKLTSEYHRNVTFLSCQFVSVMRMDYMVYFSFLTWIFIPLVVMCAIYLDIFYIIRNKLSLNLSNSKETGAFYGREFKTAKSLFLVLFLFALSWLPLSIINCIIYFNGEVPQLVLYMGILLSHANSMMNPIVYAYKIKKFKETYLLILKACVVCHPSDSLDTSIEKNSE
Method in brief: (§1)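 Membranes from CHO cells stably expressing hA3 AR, labelled with [125I]AB-MECA (Kd 1.4 nM). IC50 from nonlinear regression using five displacer concentrations, each in triplicate. Ki calculated by Cheng-Prusoff, mean ± SEM of four assays. Single-point data are percent inhibition of specific binding at 1 μM.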

[2] = biological target: T2, Adenosine receptor A1 (Homo sapiens) (UniProt P30542); assay: Displacement of [3H]DPCPX from human cloned adenosine A1 receptor expressed in CHO cells at 10 uM; format: cell-based
T2 sequence (whole entry): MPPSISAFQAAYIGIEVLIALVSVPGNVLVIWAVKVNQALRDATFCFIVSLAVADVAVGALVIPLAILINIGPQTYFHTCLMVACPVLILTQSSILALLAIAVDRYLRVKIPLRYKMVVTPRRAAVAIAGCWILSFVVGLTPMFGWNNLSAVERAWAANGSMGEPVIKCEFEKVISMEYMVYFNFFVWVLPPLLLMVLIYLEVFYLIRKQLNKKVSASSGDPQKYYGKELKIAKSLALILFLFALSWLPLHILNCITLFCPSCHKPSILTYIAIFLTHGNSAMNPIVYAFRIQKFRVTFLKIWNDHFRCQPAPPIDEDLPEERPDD
Method in brief: (§2)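 Radioligand displacement in CHO membranes stably expressing hA1 ([3H]DPCPX, Kd 3 nM) or hA2A ([3H]NECA, Kd 30 nM). Percent inhibition of specific binding at 10 μM. Full curves used five concentrations in triplicate, with IC50 converted to Ki by Cheng-Prusoff.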

[3] = biological target: Adenosine receptor A2a (Homo sapiens) (UniProt P29274); assay: Displacement of [3H]NECA from human cloned adenosine A2A receptor expressed in CHO cells at 10 uM; format: cell-based; method in brief: as §2
Adenosine receptor A3 [4] = biological target: T3, Adenosine receptor A3 (Homo sapiens, UniProt P0DMS8); assay: Antagonist activity at human cloned adenosine A3 receptor expressed in CHO cells assessed as inhibition of […] after 15 mins; format: functional, cell-based
T3 sequence (P0DMS8 whole entry): T1 sequence (whole entry)
Method in brief: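 CHO cells stably expressing hA3 plated and grown 48 h. Preincubated 15 min at 37 °C with Ro20-1724 (20 μM) and adenosine deaminase (1 U/mL). Compound (1 nM to 10 μM) given for 15 min at 37 °C, then 100 nM NECA. Reversal of NECA-induced cAMP inhibition measured by [3H]cAMP competitive protein binding assay. IC50 from sigmoid nonlinear regression, means ± SEM of three experiments.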

[5] = biological target: T4, Adenosine receptor A2b (Homo sapiens) (UniProt P29275); assay: Antagonist activity at human cloned adenosine A2B receptor expressed in CHO cells assessed as inhibition of NECA-induced cAMP accumulation at 1 nM to 10 uM after 15 mins; format: functional, cell-based
T4 sequence (whole entry): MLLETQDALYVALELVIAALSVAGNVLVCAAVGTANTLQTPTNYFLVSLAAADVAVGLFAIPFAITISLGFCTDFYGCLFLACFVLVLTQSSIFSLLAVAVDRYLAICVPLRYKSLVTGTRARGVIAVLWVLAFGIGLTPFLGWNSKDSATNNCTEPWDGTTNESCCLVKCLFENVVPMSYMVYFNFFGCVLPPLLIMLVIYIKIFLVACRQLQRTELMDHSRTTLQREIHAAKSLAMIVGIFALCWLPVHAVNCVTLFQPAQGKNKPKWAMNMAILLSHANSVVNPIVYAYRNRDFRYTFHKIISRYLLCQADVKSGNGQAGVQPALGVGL
Method in brief: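 Stably transfected CHO cells (~60000) plated and grown 48 h. Preincubated 15 min at 37 °C in DMEM containing Ro20-1724 (20 μM) and adenosine deaminase (1 U/mL). Compound (1 nM to 10 μM) added for 15 min at 37 °C, then 100 nM NECA. Reaction stopped with 0.4 N HCl and lysate neutralised with KOH. cAMP measured by competitive binding to beef adrenal binding protein with [3H]cAMP (2 nM) for 150 min at 4 °C, then filtration. Read-out is percent inhibition of NECA-stimulated cAMP.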

Adenosine receptor A3 [6] = biological target: T3, Adenosine receptor A3; assay: Displacement of [125I]AB-MECA from human cloned adenosine A3 receptor expressed in CHO cells; format: cell-based; method in brief: as §1
[7] = Displacement of [3H]CGS21680 from adenosine A2A receptor in bovine brain membranes; format: cell membranes, Bos taurus
[8] = biological target: Adenosine receptors; A1 & A3 (Homo sapiens) (UniProt P30542+P0DMS8); assay: Selectivity ratio of Ki for human cloned adenosine A1 receptor to Ki for human cloned adenosine A3 receptor
Method in brief: (§3)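 Ki values from radioligand displacement at hA1 ([3H]DPCPX, Kd 3 nM), hA2A ([3H]NECA, Kd 30 nM) and hA3 ([125I]AB-MECA, Kd 1.4 nM) in CHO membranes. Five displacer concentrations in triplicate, Cheng-Prusoff conversion, means of four assays. Ratio taken as A1 or A2A Ki over A3 Ki.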

Homo sapiens = species: Homo sapiens; assay: Selectivity ratio of Ki for human cloned adenosine A2A receptor to Ki for human cloned adenosine A3 receptor; method in brief: as §3

Adenosine receptor A2a (Homo sapiens), sequence (P29274 whole entry): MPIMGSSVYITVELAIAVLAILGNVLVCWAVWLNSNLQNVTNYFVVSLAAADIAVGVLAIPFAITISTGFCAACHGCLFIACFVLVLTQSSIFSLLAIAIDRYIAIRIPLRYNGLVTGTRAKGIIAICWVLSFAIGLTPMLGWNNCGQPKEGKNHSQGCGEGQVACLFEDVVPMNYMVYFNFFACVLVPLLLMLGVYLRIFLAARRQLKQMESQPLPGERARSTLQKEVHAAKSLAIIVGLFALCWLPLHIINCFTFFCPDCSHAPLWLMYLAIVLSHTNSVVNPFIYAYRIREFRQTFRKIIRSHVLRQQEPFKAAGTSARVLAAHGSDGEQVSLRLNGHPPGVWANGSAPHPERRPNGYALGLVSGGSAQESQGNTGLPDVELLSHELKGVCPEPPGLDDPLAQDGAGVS

Row | inhibition [1] [%] | inhibition [2] [%] | inhibition [3] [%] | IC50 (Adenosine receptor A3 [4]) [nM] | inhibition [5] [%] | Ki (Adenosine receptor A3 [6]) [nM] | Ki [7] [nM] | Ratio Ki [8] | Ratio Ki (Homo sapiens) | SMILES
1 | 28 | 23 | 4 |  |  |  |  |  |  | O=C(Cc1ccccc1)Nc1nn(-c2ccccc2)c(=O)c2ccccc12
2 |  | 45 | 28 | 18 | 57 | 9.75 |  |  |  | COc1cccc(NC(=O)Nc2nn(-c3ccccc3)c(=O)c3ccccc23)c1
3 | 8 | 24 | 45 |  |  |  |  |  |  | Nc1nn(-c2ccccc2)c(=O)c2ccccc12
4 | 17 | 26 | 17 |  |  |  |  |  |  | O=C(Nc1nn(-c2ccccc2)c(=O)c2ccccc12)c1ccc(Cl)cc1
5 |  | 28 | 28 |  |  | 274 |  |  |  | COc1ccccc1CNC(=O)Nc1nn(-c2ccccc2)c(=O)c2ccccc12
6 | 0 | 52 | 14 |  |  |  |  |  |  | CC(=O)Nc1nn(-c2ccccc2)c(=O)c2ccccc12
7 | 45 | 29 | 0 |  |  |  |  |  |  | Cc1ccc(NC(=O)Nc2nn(-c3ccccc3)c(=O)c3ccccc23)cc1
8 |  |  |  |  |  |  | 2300 |  |  | O=C(Nc1ccccc1)Nc1nc2ccccc2n2c(=O)n(-c3ccccc3)nc12
9 |  | 20 | 23 | 1.15 | 34 | 29.6 |  |  |  | O=C(NCc1ccccc1)Nc1nn(-c2ccccc2)c(=O)c2ccccc12
10 |  | 44 | 42 |  |  | 178 |  |  |  | O=C(Nc1ccccc1)Nc1nn(-c2ccccc2)c(=O)c2ccccc12
11 |  | 0 | 19 | 8.25 | 0 | 0.776 |  | 10000 | 10000 | COc1ccc(OC)c(NC(=O)Nc2nn(-c3ccccc3)c(=O)c3ccccc23)c1
12 | 10 | 0 | 17 |  |  |  |  |  |  | COc1ccc(C(=O)Nc2nn(-c3ccccc3)c(=O)c3ccccc23)cc1
13 | 13 | 10 | 9 |  |  |  |  |  |  | O=C(Nc1ccc(Cl)cc1)Nc1nn(-c2ccccc2)c(=O)c2ccccc12
14 | 49 | 0 | 3 |  |  |  |  |  |  | O=C(Nc1ccccc1Cl)Nc1nn(-c2ccccc2)c(=O)c2ccccc12
15 | 0 | 47 | 10 |  |  |  |  |  |  | CC(=O)N(C(C)=O)c1nn(-c2ccccc2)c(=O)c2ccccc12
16 |  | 44 | 35 |  |  | 1100 |  |  |  | O=C(Nc1nn(-c2ccccc2)c(=O)c2ccccc12)c1ccccc1
17 |  |  |  |  |  | 490 |  |  |  | Nc1nc2ccccc2n2c(=O)n(-c3ccccc3)nc12
18 |  | 0 | 17 | 17 | 16 | 8.9 |  |  |  | COc1ccccc1NC(=O)Nc1nn(-c2ccccc2)c(=O)c2ccccc12
19 | 22 | 20 | 28 |  |  |  |  |  |  | Cc1ccccc1NC(=O)Nc1nn(-c2ccccc2)c(=O)c2ccccc12
20 | 33 | 29 | 33 |  |  |  |  |  |  | COc1ccc(NC(=O)Nc2nn(-c3ccccc3)c(=O)c3ccccc23)c(OC)c1
21 |  | 4 | 51 | 28 | 0 | 60.6 |  |  |  | COc1ccc(NC(=O)Nc2nn(-c3ccccc3)c(=O)c3ccccc23)cc1
22 | 8 | 23 | 41 |  |  |  |  |  |  | O=C(Nc1nn(-c2ccccc2)c(=O)c2ccccc12)c1ccco1

Reference: ChEMBL document CHEMBL1764987, “The identification of the 2-phenylphthalazin-1(2H)-one scaffold as a new decorable core skeleton for the design of potent and selective human A3 adenosine receptor antagonists” (J Med Chem, 2011)
